Measurements taken from ChEMBL document CHEMBL5316278, “Chemical Blockage of the Mitochondrial Rhomboid Protease PARL by Novel Ketoamide Inhibitors Reveals Its Role in PINK1/Parkin-Dependent Mitophagy” (J Med Chem, 2023).
Calls of active or inactive are those of the source. The calls are words filed in the database; no cut-off is given here. *1 amine or outer side, *2 acyl side, *3 side chain or, on linkers, in order; H or OH if unused. Where a SMILES comes first, the peptide text is derived from it. [ ]: non-standard residue; d: D form. The star is where a group is joined. NH(4-phenylbutyl) = c1ccc(CCCCN*)cc1; X1 = C[C@H](N[*:1])C(=O)C(=O)[*:2]

Legend:
[1] = system: HEK-293T; assay: Disruption of mitochondrial membrane potential in human HEK293T cells at 5 uM incubated for 3 hrs by JC-1 staining method; assay type: functional, cell-based
[2] = molecular target: T1, Presenilin-associated rhomboid-like protein, mitochondrial (Homo sapiens) (UniProt Q9H300); assay: Inhibition of human PARL expressed in human Flp-In-T-REx-293 cells overexpressing PINK1 assessed as stabilization of 62 kDa PINK1 by measuring its inner mitochondrial level at 5 uM incubated for 3 hrs followed by proteinase K treatment by immunoblot analysis; assay type: cell-based
T1 sequence (whole entry): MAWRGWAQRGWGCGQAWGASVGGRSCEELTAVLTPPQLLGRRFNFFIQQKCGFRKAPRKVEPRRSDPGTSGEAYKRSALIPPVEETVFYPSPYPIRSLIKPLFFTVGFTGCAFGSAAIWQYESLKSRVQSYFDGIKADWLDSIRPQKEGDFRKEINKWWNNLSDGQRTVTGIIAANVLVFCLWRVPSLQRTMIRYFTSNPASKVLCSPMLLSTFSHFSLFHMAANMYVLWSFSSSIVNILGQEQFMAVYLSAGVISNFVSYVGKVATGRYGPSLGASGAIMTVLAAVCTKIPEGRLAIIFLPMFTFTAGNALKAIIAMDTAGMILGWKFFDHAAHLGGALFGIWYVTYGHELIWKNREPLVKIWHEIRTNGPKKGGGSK
Method in brief: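 PINK1 was induced in HEK293 T-REx cells by doxycycline and treated for 3 h, with DMSO and CCCP as comparators. Mitochondria were isolated at 4 °C in EGTA-free isolation buffer and exposed to proteinase K for 1 h, then PMSF (2.5 mM, 15 min). PINK1 forms were read by immunoblot, with AIF and VDAC as fractionation controls.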

[3] = molecular target: T1, Presenilin-associated rhomboid-like protein, mitochondrial (Homo sapiens); assay: Inhibition of human PARL expressed in human T-REx-293 cells overexpressing PINK1 transfected with HA-Parkin-IRES-GFP assessed as increase in Parkin level in mitochondrial fraction at 5 uM incubated for 22 hrs by immunoblot analysis; assay type: mitochondria
Method in brief: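 PINK1-induced HEK293 T-REx cells were transiently transfected with HA-Parkin-IRES-GFP (100 ng per 6-well, linear PEI). They were treated for 22 h, with DMSO, CCCP (10 μM, 3 h) and Antimycin A (30 μM, 3 h) as comparators. Cells were fractionated into cytosolic and mitochondrial fractions and immunoblotted (AIF, β-actin controls); n = 3, unpaired t-test.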

[4] = molecular target: T1, Presenilin-associated rhomboid-like protein, mitochondrial (Homo sapiens); assay: Inhibition of human PARL expressed in human T-REx-293 cells overexpressing PINK1 transfected with mito-mCherry and Parkin-mEGFP assessed as Parkin recruitment in mitochondria at 5 uM incubated for 3 hrs by fluorescence based microscopic analysis
Method in brief: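 PINK1-induced HEK293 T-REx cells on poly-L-lysine slides were co-transfected with mito-mCherry and Parkin-mEGFP using PEI. Nuclei were stained with Hoechst (1 μg/mL) before treatment, and cells were treated for 3 h alongside DMSO, CCCP and Antimycin A. Parkin colocalisation with mitochondria was judged by fluorescence microscopy and line-scan pixel intensity plots.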

[5] = molecular target: T1, Presenilin-associated rhomboid-like protein, mitochondrial (Homo sapiens); assay: Inhibition of human PARL expressed in human HEK293T cells assessed as stabilization of 66 kDa PINK1 at 5 uM incubated for 8 hrs by immunoblot analysis; assay type: cell-based
Method in brief: (§1)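 Parental HEK293T cells (endogenous PINK1) were treated for 8 h, with DMSO or CCCP as comparators. Mitochondrial membranes were enriched by hypotonic needle lysis, 100,000 × g pelleting and 100 mM Na2CO3 extraction through a sucrose cushion. PINK1 was then read by immunoblot, with VDAC as fractionation control; n = 3, means ± SEM.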

[6] = molecular target: T1, Presenilin-associated rhomboid-like protein, mitochondrial (Homo sapiens); assay: Inhibition of human PARL expressed in human HEK293T cells assessed as stabilization of 62 kDa PINK1 at 5 uM incubated for 8 hrs by immunoblot analysis; assay type: cell-based; method in brief: as §1
[7] = molecular target: T1, Presenilin-associated rhomboid-like protein, mitochondrial (Homo sapiens); assay: Inhibition of human PARL expressed in human Flp-In-T-REx-293 cells overexpressing PINK1 with OMA1 knockdown assessed as stabilization of 53 kDa PINK1 at 10 uM incubated for 8 hrs by immunoblot analysis; assay type: cell-based
Method in brief: (§2)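 PINK1-inducible HEK293 T-REx cells were transfected with 20 nM siRNA using RNAiMAX and analysed five days later. PINK1 was induced with doxycycline. Cells were treated for 8 h with 10 μM or DMSO. Read-out was immunoblot, with β-actin as loading control.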

[8] = molecular target: T1, Presenilin-associated rhomboid-like protein, mitochondrial (Homo sapiens); assay: Inhibition of human PARL expressed in human Flp-In-T-REx-293 cells overexpressing PINK1 assessed as stabilization of 66 kDa PINK1 at 0.1 to 30 uM incubated for 8 hrs by immunoblot analysis; assay type: cell-based; settings: dose 0.1-30 µM
Method in brief: (§3)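 HEK293 T-REx cells with inducible PINK1 were grown in DMEM with 10% FBS, GlutaMAX, pyruvate, hygromycin and blasticidin. PINK1 was induced with 0.3 μg/mL doxycycline for 24 h. Cells were treated for 8 h, with DMSO and CCCP (10 μM, 3 h) as comparators. Cleaved PINK1 forms were resolved by immunoblot of whole-cell samples.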

[9] = molecular target: T1, Presenilin-associated rhomboid-like protein, mitochondrial (Homo sapiens); assay: Inhibition of human PARL expressed in human Flp-In-T-REx-293 cells overexpressing PINK1 assessed as stabilization of 62 kDa PINK1 at 0.1 to 30 uM incubated for 8 hrs by immunoblot analysis; assay type: cell-based; settings: dose 0.1-30 µM; method in brief: as §3
[10] = molecular target: T1, Presenilin-associated rhomboid-like protein, mitochondrial (Homo sapiens); assay: Inhibition of human PARL expressed in human Flp-In-T-REx-293 cells overexpressing PINK1 assessed as stabilization of 53 kDa PINK1 at 0.1 to 30 uM incubated for 8 hrs by immunoblot analysis; assay type: cell-based; settings: dose 0.1-30 µM; method in brief: as §3
[11] = molecular target: T1, Presenilin-associated rhomboid-like protein, mitochondrial (Homo sapiens); assay: Inhibition of human PARL expressed in human Flp-In-T-REx-293 cells overexpressing PINK1 with OMA1 knockdown assessed as stabilization of 62 kDa PINK1 at 10 uM incubated for 8 hrs by immunoblot analysis; assay type: cell-based; method in brief: as §2
[12] = molecular target: T1, Presenilin-associated rhomboid-like protein, mitochondrial (Homo sapiens); assay: Inhibition of human PARL expressed in human Flp-In-T-REx-293 cells overexpressing PINK1 assessed as stabilization of 66 kDa PINK1 at outer mitochondrial membrane at 5 uM incubated for 6 hrs followed by proteinase K treatment by immunoblot analysis; assay type: cell-based
Method in brief: (§4)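 PINK1 was induced in HEK293 T-REx cells (doxycycline 0.3 μg/mL, 24 h), then treated for 6 h. Cells were lysed directly, or mitochondria were isolated by needle lysis and 10,000 × g centrifugation and digested with proteinase K for 30 min, then 2.5 mM PMSF for 15 min. Read-out was immunoblot, with AIF as fractionation control.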

[13] = molecular target: T1, Presenilin-associated rhomboid-like protein, mitochondrial (Homo sapiens); assay: Inhibition of human PARL expressed in human Flp-In-T-REx-293 cells overexpressing PINK1 assessed as stabilization of 53 kDa PINK1 at outer mitochondrial membrane at 5 uM incubated for 6 hrs followed by proteinase K treatment by immunoblot analysis; assay type: cell-based; method in brief: as §4

What does the source list for `N#CC(C#N)=NNc1cccc(Cl)c1`?
Activity [1]: Active; inhibition [2]: inactive; inhibition [3]: Active

For `CCCCCC[C@H]1C(=O)O[C@H](C)[C@H](NC(=O)c2cccc(NC=O)c2O)C(=O)O[C@@H](C)[C@@H]1OC(=O)CC(C)C`, which inhibition [4] is on record?
The inhibition was “inactive”.

What about the inhibition [3] of the same compound?
The inhibition was “Active”.

What does the source list for `CC(=O)N[C@@H](C)C(=O)N[C@H](C(=O)N[C@@H](Cc1ccccc1)C(=O)N[C@@H](CC(C)C)C(=O)N[C@@H](C)C(=O)C(=O)NCCCCc1ccccc1)C(C)C` (Ac-AVFL[X1]-{NH(4-phenylbutyl)})?
inhibition [5]: Active; inhibition [6]: Active; inhibition [4]: Active; inhibition [7]: Active; Activity [1]: inactive; inhibition [8]: Dose-Dependent Effect; inhibition [9]: Dose-Dependent Effect; inhibition [10]: Dose-Dependent Effect; inhibition [11]: Active; inhibition [2]: Active; inhibition [12]: inactive; inhibition [13]: inactive; inhibition [3]: Active
